Source: ChEMBL document CHEMBL1817610, “Synthesis and SAR requirements of adamantane-colchicine conjugates with both microtubule depolymerizing and tubulin clustering activities” (Bioorg Med Chem, 2011)
Active and inactive are the calls of the source. The rule behind the calls is not given here.

What was measured:
A549 [1] = assay: Cytotoxicity against human A549 cells after 24 hrs by MTT assay; assay type: functional, cell-based; details: A549, 24 h
Summary of the method: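 A549 cells kept in DMEM with 10% FBS and 1% penicillin/streptomycin at 37 °C, 5% CO2, then seeded at 3 × 10³ per well. Exposure 24 h to test agents at 1–12000 nM (DMSO stocks; 0.4% DMSO negative control), 8 wells per concentration. Surviving cells counted by colorimetric MTT (5 mg/mL in PBS). EC50 averaged over three to six experiments.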

A549 [2] = assay: Effect on microtubule network in human A549 cells assessed as microtubule depolymerization and tubulin clustering at 1 uM after 8 hrs by immunofluorescence microscopic analysis; assay type: functional, cell-based
Summary of the method: (§1)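 A549 cells grown on 11 mm glass coverslips at 2 × 10⁴ cells each. Exposure to compounds at 1 and 5 µM for 8 h at 37 °C, 5% CO2, with 0.5% DMSO as negative control. Cells fixed in 4% paraformaldehyde and stained with mouse monoclonal anti-α-tubulin, then Alexa Fluor488 goat anti-mouse IgG (1:200). Fluorescence microscopy, effect scored semi-quantitatively by '+' grades.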

Bos taurus = species on record: Bos taurus; assay: Inhibition of bovine brain tubulin polymerization after 1 hr
Summary of the method: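 Purified bovine brain tubulin polymerized with 10% DMSO present and test agent at 10 µM. Incubation 1 h, then preparations examined by Allen video-enhanced microscopy.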

A549 [3] = assay: Effect on microtubule network in human A549 cells assessed as microtubule depolymerization and tubulin clustering at 5 uM after 8 hrs by immunofluorescence microscopic analysis; assay type: functional, cell-based; summary of the method: as §1
A549 [4] = assay: Effect on microtubule network in human A549 cells assessed as microtubule depolymerization at 1 uM after 8 hrs by immunofluorescence microscopic analysis; assay type: functional, cell-based; summary of the method: as §1
A549 [5] = assay: Effect on microtubule network in human A549 cells assessed as microtubule binding at 1 uM after 8 hrs by immunofluorescence microscopic analysis; assay type: functional, cell-based
A549 (Homo sapiens) = assay: Effect on microtubule network in human A549 cells assessed as tubulin clustering formation after 8 hrs by immunofluorescence microscopic analysis

| SMILES | EC50 (A549 [1]) | Activity (A549 [2]) | also measured |
| --- | --- | --- | --- |
| COc1cc2c(c(OC)c1OC)-c1ccc(OC)c(=O)cc1[C@@H](NC(=O)CCCCCC(=O)OC1C3CC4CC1CC(OC(=O)[C@H](O)[C@@H](NC(=O)OC(C)(C)C)c1ccccc1)(C4)C3)CC2 (mixture of isomers) | 73 nM | Active | inhibition (Bos taurus): Active; Activity (A549 [3]): Active |
| COc1cc2c(c(OC)c1OC)-c1ccc(OC)c(=O)cc1[C@@H](NC(=O)CCCCCC(=O)OC(C)C)CC2 | 30 nM | Active | – |
| COc1cc2c(c(OC)c1OC)-c1ccc(OC)c(=O)cc1[C@@H](NC(=O)CCCCC(=O)OC1C3CC4CC(C3)CC1C4)CC2 (stereo not given in full) | 830 nM | Active | – |
| COc1cc2c(c(OC)c1OC)-c1ccc(OC)c(=O)cc1[C@@H](NC(=O)CCCC(=O)OC1C3CC4CC1CC(OC(=O)[C@H](O)[C@@H](NC(=O)OC(C)(C)C)c1ccccc1)(C4)C3)CC2 (mixture of isomers) | 220 nM | – | – |
| COc1cc2c(c(OC)c1OC)-c1ccc(OC)c(=O)cc1[C@@H](NC(=O)CCCC(=O)OC1C3CC4CC(C3)CC1C4)CC2 (stereo not given in full) | 200 nM | – | Activity (A549 [4]): Active |
| CC(=O)O[C@H]1C(=O)[C@@]2(C)[C@H]([C@H](OC(=O)c3ccccc3)[C@]3(O)C[C@H](OC(=O)[C@H](O)[C@@H](NC(=O)c4ccccc4)c4ccccc4)C(C)=C1C3(C)C)[C@]1(OC(C)=O)CO[C@@H]1C[C@@H]2O [PACLITAXEL] | 4.6 nM | – | Activity (A549 [5]): Active |
| COc1cc2c(c(OC)c1OC)-c1ccc(OC)c(=O)cc1[C@@H](NC(=O)CCCCCC(=O)OC13CC4CC(CC(C4)C1)C3)CC2 | 11 nM | Active | – |
| COc1cc2c(c(OC)c1OC)-c1ccc(OC)c(=O)cc1[C@@H](NC(=O)CCCCCCCC(=O)OC13CC4CC(CC(C4)C1)C3)CC2 | 29 nM | – | – |
| COC(=O)CCCCCC(=O)N[C@H]1CCc2cc(OC)c(OC)c(OC)c2-c2ccc(OC)c(=O)cc21 | 32 nM | – | Activity (A549 [4]): Active |
| COc1cc2c(c(OC)c1OC)-c1ccc(OC)c(=O)cc1[C@@H](NC(=O)CCCCCC(=O)Oc1ccccc1)CC2 | 5700 nM | – | Activity (A549 [4]): Active |
| COc1cc2c(c(OC)c1OC)-c1ccc(OC)c(=O)cc1[C@@H](NC(=O)CCCCCCCCCCCOC(=O)[C@H](O)[C@@H](NC(=O)OC(C)(C)C)c1ccccc1)CC2 | 41 nM | Active | – |
| COc1cc2c(c(OC)c1OC)-c1ccc(OC)c(=O)cc1[C@@H](NC(=O)CCCCCC(=O)OC1CCCCC1)CC2 | 4.8 nM | Active | – |
| COc1cc2c(c(OC)c1OC)-c1ccc(OC)c(=O)cc1[C@@H](NC(=O)CCCCCC(=O)OC1C3CC4CC(C3)CC1C4)CC2 (stereo not given in full) | 6 nM | Active | Activity (A549 (Homo sapiens)): Active |
| COc1cc2c(c(OC)c1OC)-c1ccc(OC)c(=O)cc1[C@@H](NC(C)=O)CC2 [COLCHICINE] | 27 nM | – | Activity (A549 [4]): Active |
| COc1cc2c(c(OC)c1OC)-c1ccc(OC)c(=O)cc1[C@@H](NC(=O)CCCCCCC(=O)OC1C3CC4CC(C3)CC1C4)CC2 (stereo not given in full) | 5 nM | Active | – |
| COc1cc2c(c(OC)c1OC)-c1ccc(OC)c(=O)cc1[C@@H](NC(=O)CCCCCCCC(=O)OC1C3CC4CC(C3)CC1C4)CC2 (stereo not given in full) | 3800 nM | Active | – |
| COc1cc2c(c(OC)c1OC)-c1ccc(OC)c(=O)cc1[C@@H](NC(=O)CCCCCCC(=O)OC1C3CC4CC1CC(OC(=O)[C@H](O)[C@@H](NC(=O)OC(C)(C)C)c1ccccc1)(C4)C3)CC2 (mixture of isomers) | 2 nM | Active | – |
